Results reported in ChEMBL document CHEMBL3596119, “Synthesis and biological characterization of a promising F-18 PET tracer for vesicular acetylcholine transporter” (Bioorg Med Chem, 2015).

Experiments:
[1] = biological target: T1, Vesicular acetylcholine transporter (Homo sapiens, UniProt Q16572); assay: Displacement of [3H]-vesamicol from human VAChT after 24 hrs by liquid scintillation spectrometry analysis
T1 sequence (Q16572 whole entry): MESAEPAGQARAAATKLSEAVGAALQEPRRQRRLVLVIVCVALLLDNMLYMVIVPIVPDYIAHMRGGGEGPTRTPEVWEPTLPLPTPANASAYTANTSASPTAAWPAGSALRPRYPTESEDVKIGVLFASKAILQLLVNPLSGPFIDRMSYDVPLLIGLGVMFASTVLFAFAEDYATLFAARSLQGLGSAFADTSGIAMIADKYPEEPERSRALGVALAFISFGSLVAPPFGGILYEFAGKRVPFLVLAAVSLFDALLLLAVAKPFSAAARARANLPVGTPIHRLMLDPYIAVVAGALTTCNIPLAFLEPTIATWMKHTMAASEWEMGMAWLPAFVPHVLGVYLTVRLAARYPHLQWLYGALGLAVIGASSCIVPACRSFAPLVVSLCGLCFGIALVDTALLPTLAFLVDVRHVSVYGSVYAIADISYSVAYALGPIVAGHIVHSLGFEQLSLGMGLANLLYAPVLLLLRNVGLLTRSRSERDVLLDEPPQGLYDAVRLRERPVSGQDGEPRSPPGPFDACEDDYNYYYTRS

[2] = biological target: Sigma non-opioid intracellular receptor 1 (Cavia porcellus, UniProt Q60492); assay: Displacement of (+)-[3H]pentazocine from sigma1 receptor in guinea pig brain membrane homogenates; assay type: cell membranes
Chain of Sigma non-opioid intracellular receptor 1 (Q60492 whole entry): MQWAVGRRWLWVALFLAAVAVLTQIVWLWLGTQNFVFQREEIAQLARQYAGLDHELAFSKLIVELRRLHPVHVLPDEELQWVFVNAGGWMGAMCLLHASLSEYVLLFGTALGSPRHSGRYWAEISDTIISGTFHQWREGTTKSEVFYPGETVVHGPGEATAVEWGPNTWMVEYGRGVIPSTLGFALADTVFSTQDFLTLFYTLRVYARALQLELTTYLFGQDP
How it was run: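 Run on guinea pig brain membrane homogenate (~300 μg protein) with 5 nM (+)-[3H]pentazocine. 10 μM haloperidol defined nonspecific binding. IC50 came from nonlinear regression with a one-site fit.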

[3] = Displacement of [3H]DTG from sigma2 receptor in rat liver membrane homogenates; assay type: cell membranes
How it was run: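 Run on rat liver membrane homogenate (~300 μg protein) with ~5 nM [3H]DTG plus 1 μM (+)-pentazocine to mask σ1 sites. 10 μM haloperidol defined nonspecific binding. IC50 came from nonlinear regression.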

Ki [3] [nM] | SMILES | Ki [1] [nM] | Ki [2] [nM]
8200 | O=C(c1ccc(OCCOCCF)cc1)C1CCN([C@@H]2Cc3ccccc3C[C@H]2O)CC1 | 0.87 | 1580
7140 | O=C(c1ccc(F)cc1)C1CCN([C@@H]2Cc3cccc(OCCF)c3C[C@H]2O)CC1 (racemic) | – | > 10000
7800 | O=C(c1ccc(F)cc1)C1CCN(C2Cc3c(cccc3OCCF)CC2O)CC1 (single isomer, unassigned; (+)) | – | –
> 10000 | O=C(c1ccc(F)cc1)C1CCN(C2Cc3c(cccc3OCCF)CC2O)CC1 (single isomer, unassigned; (-)) | – | –

The next lines start with the molecule.

SMILES | Ki [3] [nM] | Ki [1] [nM] | Ki [2] [nM]
O=C(c1ccc(OCCF)cc1)C1CCN([C@@H]2Cc3ccccc3C[C@H]2O)CC1 | 1880 | 1.74 | 13.2
O=C(c1ccc(OCCOCCOCCF)cc1)C1CCN([C@@H]2Cc3ccccc3C[C@H]2O)CC1 | > 10000 | 1.23 | > 10000
O=C(c1ccc(F)cc1)C1CCN([C@@H]2Cc3c(O)cccc3C[C@H]2O)CC1 | 1850 | 4.64 | 8640
O=C(c1ccc(F)cc1)C1CCN([C@@H]2Cc3cccc(O)c3C[C@H]2O)CC1 | 2600 | 56.2 | 28.7
O=C(c1ccc(F)cc1)c1cccc2c1C[C@@H](N1CCC(c3ccccc3)CC1)[C@H](O)C2 | 251 | – | –
O=C(c1ccc(F)cc1)C1CCN([C@@H]2Cc3c(cccc3OCCF)C[C@H]2O)CC1 (racemic) | > 10000 | – | 821
O[C@@H]1CCCC[C@H]1N1CCC(c2ccccc2)CC1 [VESAMICOL] | 346 | – | –
